Experimental data reported in ChEMBL document CHEMBL3580530, “Allotides: Proline-Rich Cystine Knot α-Amylase Inhibitors from Allamanda cathartica” (J Nat Prod, 2015).
Activity calls are given as the source filed them. The rule behind the calls is not given here. Where a SMILES comes first, the peptide text is derived from it. Bridges are numbered along the chain shown (N, C = ends).

Assays:
[1] = Thermal stability assessed as compound degradation in presence of chymotrypsin at 37 degC incubated for 4 hrs; format: ADME; details: isolated protein
How it was run: (§1)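 Peptide incubated with chymotrypsin at 37 °C for 4 h. Intact peptide monitored by UPLC and MS.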

[2] = Thermal stability assessed as compound degradation at 100 degC incubated for 1 hr; format: physicochemical
How it was run: (§2)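 Peptide heated at 100 °C for 1 h. Intact peptide monitored by UPLC and MS.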

[3] = molecular target: T1, Alpha-amylase 1A (Homo sapiens) (UniProt P0DUB6); test: Inhibition of alpha-amylase in human saliva pre-incubated for 20 mins at 37 degC by bernfeld method
T1 sequence (whole entry): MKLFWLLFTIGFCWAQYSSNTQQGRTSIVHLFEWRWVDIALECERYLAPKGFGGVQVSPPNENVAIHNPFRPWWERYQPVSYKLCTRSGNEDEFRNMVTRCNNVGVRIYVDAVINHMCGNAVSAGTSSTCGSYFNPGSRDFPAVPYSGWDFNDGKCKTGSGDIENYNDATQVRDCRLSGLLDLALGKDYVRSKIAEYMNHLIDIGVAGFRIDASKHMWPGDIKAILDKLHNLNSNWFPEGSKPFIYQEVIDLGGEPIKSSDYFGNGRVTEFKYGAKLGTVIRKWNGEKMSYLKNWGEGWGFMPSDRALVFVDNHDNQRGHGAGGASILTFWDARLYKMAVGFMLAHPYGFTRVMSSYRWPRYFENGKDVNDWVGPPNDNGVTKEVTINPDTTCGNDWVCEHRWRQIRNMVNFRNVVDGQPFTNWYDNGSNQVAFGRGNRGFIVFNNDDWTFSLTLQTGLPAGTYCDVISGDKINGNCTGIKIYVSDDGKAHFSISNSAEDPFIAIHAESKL
How it was run: (§3)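 Bernfeld method. Peptide preincubated with α-amylase for 20 min at 37 °C. Hydrolysis started with 1% starch, run 5 min, then stopped with dinitrosalicylic acid color reagent. Absorbance read at 540 nm, with untreated enzyme set as 100%. Enzyme sources: T. molitor larval extract, human saliva, porcine pancreas, A. oryzae.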

[4] = molecular target: T2, Pancreatic alpha-amylase (Sus scrofa) (UniProt P00690); test: Inhibition of porcine pancreas alpha-amylase pre-incubated for 20 mins at 37 degC by bernfeld method; how it was run: as §3
T2 sequence (whole entry): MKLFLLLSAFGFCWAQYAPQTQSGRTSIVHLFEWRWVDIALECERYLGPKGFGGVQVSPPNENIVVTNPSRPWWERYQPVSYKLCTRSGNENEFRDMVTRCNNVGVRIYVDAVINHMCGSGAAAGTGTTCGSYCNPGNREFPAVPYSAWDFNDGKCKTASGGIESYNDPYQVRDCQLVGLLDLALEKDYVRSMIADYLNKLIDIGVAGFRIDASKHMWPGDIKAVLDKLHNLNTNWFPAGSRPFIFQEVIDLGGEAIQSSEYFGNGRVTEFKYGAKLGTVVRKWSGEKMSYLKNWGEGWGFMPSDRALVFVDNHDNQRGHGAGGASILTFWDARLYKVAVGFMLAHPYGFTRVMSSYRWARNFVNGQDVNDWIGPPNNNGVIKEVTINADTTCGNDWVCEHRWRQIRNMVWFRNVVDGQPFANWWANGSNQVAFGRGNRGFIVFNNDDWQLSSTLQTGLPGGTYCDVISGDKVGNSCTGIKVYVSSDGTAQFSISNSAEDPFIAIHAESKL

[5] = tested on: Aspergillus oryzae; test: Inhibition of Aspergillus oryzae alpha-amylase pre-incubated for 20 mins at 37 degC by bernfeld method; how it was run: as §3
[6] = molecular target: Alpha-amylase (Tenebrio molitor) (UniProt P56634); test: (§4) Inhibition of Tenebrio molitor alpha-amylase pre-incubated for 20 mins at 37 degC by bernfeld method; how it was run: as §3
[7] = Toxicity against human HuH7 cells assessed as effect on cell viability up to 100 uM by Presto blue reagent based assay; details: huh-7
[8] = Toxicity against BHK cells assessed as effect on cell viability up to 100 uM by Presto blue reagent based assay; parameters: species or system Mesocricetus auratus; details: hamster
[9] = Thermal stability assessed as compound hydrolysis using filly reduced form of compound in presence of chymotrypsin at 37 degC incubated for 4 hrs by UPLC and MS method; format: ADME; details: isolated protein
How it was run: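 Incubated with chymotrypsin at 37 °C for 4 h, then analysed by UPLC and MS.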

[10] = Thermal stability assessed as compound remaining at 100 degC incubated for 1 hr by UPLC and MS method; format: physicochemical; details: read-out: Stability; how it was run: as §2
[11] = tested on: Escherichia coli; test: Antibacterial activity against Escherichia coli up to 100 uM by radial diffusion assay; format: functional, organism-based
How it was run: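 Radial diffusion assay against E. coli, peptide tested up to 100 μM. Positive control: D4R, a broad-spectrum antimicrobial peptide dendrimer made in-house.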

[12] = molecular target: Alpha-amylase (Tenebrio molitor, UniProt P56634); test: as §4; how it was run: as §3
[13] = tested on: Vero; test: Toxicity against African green monkey Vero cells assessed as effect on cell viability up to 100 uM by Presto blue reagent based assay; details: chlorocebus sabaeus
[14] = Toxicity against human O type erythrocytes cells assessed as induction of hemolysis up to 100 uM; format: cell-based; details: erythrocyte
How it was run: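 Hemolysis tested on human type O erythrocytes at up to 100 μM. Cliotide T4 used as the hemolytic positive control. Absorbance read on a microplate reader.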

[15] = Thermal stability assessed as compound remaining in presence of chymotrypsin at 37 degC incubated for 4 hrs by UPLC and MS method; format: ADME; details: read-out: Stability; how it was run: as §1

Chain of Alpha-amylase (Tenebrio molitor) (P56634 whole entry): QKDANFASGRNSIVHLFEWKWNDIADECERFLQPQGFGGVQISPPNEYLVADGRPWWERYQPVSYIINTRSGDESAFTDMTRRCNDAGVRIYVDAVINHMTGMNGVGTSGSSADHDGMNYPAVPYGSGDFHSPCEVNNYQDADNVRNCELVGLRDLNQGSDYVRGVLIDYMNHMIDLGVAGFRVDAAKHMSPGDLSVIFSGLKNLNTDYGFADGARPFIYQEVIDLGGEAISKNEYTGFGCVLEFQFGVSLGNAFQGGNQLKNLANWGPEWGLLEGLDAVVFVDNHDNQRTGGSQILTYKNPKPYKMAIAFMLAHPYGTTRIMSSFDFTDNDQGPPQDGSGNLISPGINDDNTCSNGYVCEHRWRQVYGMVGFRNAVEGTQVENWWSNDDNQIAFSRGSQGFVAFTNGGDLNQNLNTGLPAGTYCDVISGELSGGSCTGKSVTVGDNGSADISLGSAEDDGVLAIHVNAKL
Chain of Alpha-amylase (P56634 whole entry): as above

Stability [1] | Stability [2] | inhibition [3] | inhibition [4] | inhibition [5] | inhibition [6] | Stability [9] | remaining at 1 h [10] [%] | IC50 [12] [µM] | remaining at 4 h [15] [%] | Compound | Activity [7] | Activity [8] | Activity [11] | Activity [13] | Activity [14]
Stable | Stable |  |  |  |  |  |  |  |  | CC[C@H](C)[C@@H]1NC(=O)CNC(=O)CNC(=O)[C@H]([C@@H](C)CC)NC(=O)[C@H](C(C)C)NC(=O)[C@@H]2CCCN2C(=O)[C@H](CCC(N)=O)NC(=O)[C@H]([C@@H](C)O)NC(=O)[C@@H]2CSSC[C@@H]3NC(=O)[C@H](Cc4ccc(O)cc4)NC(=O)[C@H](CCC(=O)O)NC(=O)CNC(=O)[C@H](CCCCN)NC(=O)[C@H](CCC(N)=O)NC(=O)[C@H](C)NC(=O)[C@@H](N)CSSC[C@H](NC(=O)[C@H](CSSC[C@@H](C(=O)N[C@@H](C)C(=O)O)NC1=O)NC(=O)[C@H](CCC(N)=O)NC(=O)[C@H](CC(C)C)NC(=O)[C@H](Cc1ccc(O)cc1)NC(=O)[C@H](C(C)C)NC(=O)[C@H](CO)NC3=O)C(=O)N[C@@H](CC(=O)O)C(=O)N1CCC[C@H]1C(=O)N[C@@H](Cc1ccc(O)cc1)C(=O)N[C@@H](Cc1cnc[nH]1)C(=O)N2 |  |  |  |  | 
 |  | inactive | inactive | inactive | inactive |  |  |  |  | CC[C@H](C)[C@@H]1NC(=O)CNC(=O)CNC(=O)[C@H]([C@@H](C)CC)NC(=O)[C@H](C(C)C)NC(=O)[C@@H]2CCCN2C(=O)[C@H](CCC(N)=O)NC(=O)[C@H]([C@@H](C)O)NC(=O)[C@@H]2CSSC[C@@H]3NC(=O)[C@H](Cc4ccc(O)cc4)NC(=O)[C@H](CCC(=O)O)NC(=O)CNC(=O)[C@H](CCCCN)NC(=O)[C@H](CCC(N)=O)NC(=O)[C@H](C)NC(=O)[C@@H](N)CSSC[C@H](NC(=O)[C@H](CSSC[C@H](C(=O)N[C@@H](C)C(=O)O)NC1=O)NC(=O)[C@H](CCC(N)=O)NC(=O)[C@H](CC(C)C)NC(=O)[C@H](Cc1ccc(O)cc1)NC(=O)[C@H](C(C)C)NC(=O)[C@H](CO)NC3=O)C(=O)N[C@@H](CC(=O)O)C(=O)N1CCC[C@H]1C(=O)N[C@@H](Cc1ccc(O)cc1)C(=O)N[C@@H](Cc1cnc[nH]1)C(=O)N2 |  |  |  |  | 
Stable | Stable | inactive | inactive | inactive | Dose-dependent effect | Unstable | > 90 | 2.6 | > 90 | CC[C@H](C)[C@@H]1NC(=O)CNC(=O)[C@H](CC(=O)O)NC(=O)[C@@H]2CSSC[C@@H]3NC(=O)[C@H](CC(C)C)NC(=O)[C@H](Cc4c[nH]c5ccccc45)NC(=O)[C@@H]4CCCN4C(=O)[C@H](CC(=O)O)NC(=O)[C@H](CSSC[C@H](N)C(=O)N[C@@H]([C@@H](C)CC)C(=O)N[C@@H](C)C(=O)N[C@@H](Cc4cnc[nH]4)C(=O)N[C@@H](Cc4ccc(O)cc4)C(=O)NCC(=O)N[C@@H](CCCCN)C(=O)N2)NC(=O)[C@H](CSSC[C@@H](C(=O)N[C@@H](CC(C)C)C(=O)O)NC(=O)[C@H](Cc2ccccc2)NC(=O)CNC(=O)[C@H]([C@@H](C)CC)NC(=O)[C@H]([C@@H](C)CC)NC(=O)[C@@H]2CCCN2C(=O)[C@@H]2CCCN2C(=O)[C@H]([C@@H](C)O)NC3=O)NC(=O)[C@H](CCC(N)=O)NC(=O)[C@H](CC(N)=O)NC(=O)[C@H]([C@@H](C)CC)NC1=O (H-CIAHYGKCDGIINQCCDPWLCTPPIIGFCL-OH; disulfide 1-16, 8-21, 15-29) | Non-toxic | Non-toxic | inactive | Non-toxic | Non-toxic
